Assay outcomes: PubChem, several laboratories
FID counter: fluorescent intercalator displacement, NS3 helicase counter-screen; inhibition, % at 7.9 µM; AID 1845; DNA fluorescent intercalator displacement, fluorescence; hit rate 0.17% among 290,000; in the data active means inhibition above about 37%;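 further: 0% = vehicle and 100% = reference compound; higher means more ethidium bromide displaced from hairpin DNA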
FGF22 binding: binders of recombinant human FGF22 by thermal shift; Q9HCT0; SYPRO orange fluorescence; percent of sucrose octasulfate shift, DMSO zero; activity (Tm shift, normalised), % at 9.99 µM; hit rate 1.5% among 340,000;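 active means mean Tm shift, scaled 0 neutral to 100 positive control, at about 1.3% or above, every replicate too, limit read from the data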
Target sequence (Q9HCT0 whole entry, looked up): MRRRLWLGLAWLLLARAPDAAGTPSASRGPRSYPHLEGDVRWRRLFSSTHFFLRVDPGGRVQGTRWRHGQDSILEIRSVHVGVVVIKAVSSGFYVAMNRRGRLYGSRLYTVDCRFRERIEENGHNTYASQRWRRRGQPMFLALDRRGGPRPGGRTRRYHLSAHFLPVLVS
GRIN3A LBD mod: modulates the human NR3A ligand-binding domain; NR3A LBD differential scanning fluorimetry, Tm shift; 0% = protein alone, 100% = glycine-bound protein; Tm shift relative to glycine control, % at 25 µM; hit rate 2.5% among 340,000; AID 1259313;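 active means melting temperature shift of at least 10% of the positive control shift, at one fixed dose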
ZTA DNA inh: ZTA (EBV) inhibition in EBNA-1 counter-screen. inhibition, % at 11 µM. P03206. hit rate 0.15% among 320,000. ZTA-DNA binding, fluorescence polarization; in the data active means inhibition above about 33%
Target sequence (P03206 whole entry, looked up): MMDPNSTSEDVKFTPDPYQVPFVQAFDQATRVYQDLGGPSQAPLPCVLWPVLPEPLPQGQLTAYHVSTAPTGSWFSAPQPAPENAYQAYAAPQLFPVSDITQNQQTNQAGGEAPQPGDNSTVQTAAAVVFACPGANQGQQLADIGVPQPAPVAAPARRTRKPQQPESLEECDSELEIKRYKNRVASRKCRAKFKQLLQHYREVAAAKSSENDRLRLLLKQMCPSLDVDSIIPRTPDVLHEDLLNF
HCV NS3 hel inh: HCV NS3 helicase inhibition; hit rate 0.56% among 290,000; AID 1800; NS3 helicase DNA unwinding, Cy5 molecular beacon fluorescence; inhibition, % at 10.9 µM;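 active means inhibition above the mean of all tested compounds plus 3 SD, set per campaign, cut at about 35% in these data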;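 further: 0% = DMSO wells and 100% = thioflavine S control wells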
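Measured by: Cy5 fluorescence, 0 and 60 min reads / Assay system: NS3 helicase fragment of HCV / Control set: low DMSO, high thioflavine S at 110 µM / Times: 1 h reaction at 25 °C, ATP-initiated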
EBNA-1 inh: blocks EBNA-1 binding to DNA | hit rate 0.34% among 300,000 | inhibition, % at 14.8 µM | EBNA-1 DNA binding, fluorescence polarization; in the data active means inhibition above about 28%
Starred values were filed as active, the others as inactive; . = not tested or not shown. This is a sample that favours compounds with a hit; in the whole collection about 3.6% have one here.

SMILES	FID counter	FGF22 binding	GRIN3A LBD mod	ZTA DNA inh	HCV NS3 hel inh	EBNA-1 inh
O=C(NCC(F)(F)F)[C@@H]1[C@@H](CO)[C@@H]2Cn3c(ccc(-c4cccnc4)c3=O)[C@@H]2N1Cc1ccncc1	.	-0.2	.	.	.	.
O=C(O)CSc1ccc2ccccc2n1	1.0	.	-2.6	-10.9	-8.3	-6.5
OC(CNCc1ccco1)Cn1c2ccc(Br)cc2c2cc(Br)ccc21 (stereo unspecified)	0.1	.	24.0*	-15.8	-13.3	-2.2
Cc1ccc(C)n1-c1cccc(NC(=O)c2ccccc2)c1	-6.2	.	-2.3	7.5	6.4	3.5
Cc1ccc2nc(SCc3ccc([N+](=O)[O-])cc3)nc(C)c2c1	3.2	.	12.7*	12.7	0.6	10.7
COc1cccc(Nc2ncnc3c2cnn3-c2cccc(C)c2)c1	-5.3	.	13.1*	3.5	0.5	-2.1
Cc1ccc(S(=O)(=O)NCC(=O)OCC(=O)N2N=C(c3ccc(Cl)cc3)CC2c2ccco2)cc1C (stereo unspecified)	-4.4	.	31.0*	1.5	2.8	6.9
CN(C)CCC(Oc1ccccc1OCc1ccccc1)c1ccccc1 (stereo unspecified)	.	0.0	-1.2	2.9	.	1.4
CN1C(=O)c2cc(NC(=O)C3CCCC3)ccc2OC[C@@H]2O[C@@H](CC(=O)Nc3ccccc3)CC[C@H]21	.	-0.2	.	.	.	.
Clc1ccc(Cl)c2sc(N3CCCC3)nc12	-2.5	.	-1.4	6.5	-0.4	8.0
CCNS(=O)(=O)c1ccc(NC(=O)Nc2ccc3c(c2)OCO3)cc1	-4.8	-0.1	24.6*	2.8	-5.3	-10.6
COc1ccc(C(=O)n2cnc(N)n2)cc1	1.5	.	0.8	-9.9	-9.2	-5.3
O=C(Nc1ccc(-c2ccccc2)cc1)[C@@H]1[C@@H](CO)[C@@H]2Cn3c(cccc3=O)[C@H]1N2Cc1cncnc1	.	0.0	.	.	.	.
COc1ccc(/C=C/C(=O)NC(=S)Nc2ccc(S(=O)(=O)N=C(N)N)cc2)cc1OC	-10.2	-0.1	4.1	39.7*	8.1	58.2*
COc1ccc2c3c([nH]c2c1)[C@@H](CO)N(C(=O)CN(C)C)CC31CCN(CC2CCCCC2)CC1	.	0.0	.	.	.	.
CCOC(Cn1c(SCc2cc(C(C)=O)ccc2OC)nc2ccccc2c1=O)OCC	2.6	0.2	13.0*	-4.7	1.1	3.2
Cc1cc(CSc2ccccc2)ccc1NC(=O)c1ccc(Cl)c([N+](=O)[O-])c1	4.8	.	-9.6	1.5	13.8	-3.9
CCCCN(CCCC)C(=O)C1CC=CCC1C(=O)O (stereo unspecified)	-0.1	0.6	0.8	-3.8	-14.2	5.0
Cc1cccc(OC(C)C(=O)OCC(=O)N2CCN(c3ccccc3)CC2)c1 (stereo unspecified)	.	43.6*	-0.9	.	.	.
O=C(/C=C\c1ccco1)Nc1nc(-c2ccc3ccccc3c2)cs1	-2.6	0.9	24.6*	11.3	5.6	13.2
O=C(Nc1ccccc1)Nc1nc(-c2ccccc2)cs1	-3.1	0.0	22.9*	-6.4	-12.4	-1.2
COc1ccc(C(=O)NC(C(=O)NCC(=O)Nc2c(C)cccc2C)C(C)C)cc1 (stereo unspecified)	-12.4	43.5*	-3.5	0.9	-5.6	3.5
O=C(c1ccco1)N1CCn2c1nc1ccccc12	-0.2	.	-0.1	-2.7	5.3	4.6
Cc1cccc(NC(=O)c2cc(-c3c(C)cc(C)cc3O)n[nH]2)c1	-12.7	-0.1	-10.9	11.9	10.0	15.0
CCCN1C2CCCC1CC(NC(=O)c1ccc(C(C)(C)C)cc1)C2 (stereo unspecified)	9.1	-0.3	-1.3	.	-12.1	.
SMILES	FID counter	FGF22 binding	GRIN3A LBD mod	ZTA DNA inh	HCV NS3 hel inh	EBNA-1 inh
CCOC(=O)/C(=N\Nc1ccccc1)c1csc(Nc2ccc(C)cc2)n1	1.4	0.1	24.7*	-15.1	7.0	-4.3
COc1ccc(S(=O)(=O)N(C)C[C@@H]2Oc3ccc(NC(=O)Nc4cccc5ccccc45)cc3C(=O)N([C@@H](C)CO)C[C@@H]2C)cc1	.	-0.4	.	.	.	.
Nc1c(-c2cccs2)cnc2c(-c3ccc(F)cc3)cnn12	2.2	-0.1	30.3*	-5.1	-6.7	3.5
O=C1CN(CCN2CC(=O)N(Cc3ccccc3)C(=O)C2)CC(=O)N1Cc1ccccc1	.	43.6*	.	.	.	.
COc1ccc(NC(=O)Nc2ccc3c(c2)CC(=O)N([C@@H](C)CO)C[C@H](C)[C@@H](CN(C)S(=O)(=O)c2ccccc2)O3)cc1	.	-0.6	.	.	.	.
COc1cc(NC(=O)c2ccnc(N)c2)cc(C(=O)Nc2cccc(C(F)(F)F)c2)c1	.	-0.1	13.5*	0.3	.	9.0
COc1ccccc1C=NNC(=O)C(=O)NN=Cc1ccccc1OC	.	43.3*	0.8	.	.	.
CS(=O)(=O)c1ccc(Cl)c(NC(=O)CSc2nnc3n2CCCCC3)c1	.	43.8*	.	.	.	.
O=S(=O)(NCCc1ccccc1)c1ccc(F)cc1Br	.	-0.1	12.7*	.	.	.
CCC(CC)c1nnc(NC(=O)c2c(C)nn(Cc3ccccc3Cl)c2C)s1	-45.2	.	15.6*	-6.6	-11.8	2.6
COc1ccc(OC)c(NC(=O)C23CCC(C)(C(=O)C2)C3(C)C)c1 (stereo unspecified)	-12.9	.	10.8*	21.0	-0.9	4.7
CCC(=O)Nc1ccc2c(c1)C(=O)N(C)C[C@@H](OC)[C@H](C)CN(C(=O)c1ccc(F)cc1)[C@@H](C)CO2	.	0.0	.	.	.	.
O=C(C1CCOCC1)N1CC2(C1)[C@@H](c1ccccc1)[C@@H](CO)N2Cc1ccc(Cl)cc1	.	0.1	.	.	.	.
COc1ccn(C2CCCCO2)c(=O)n1 (stereo unspecified)	.	43.1*	-0.5	.	.	.
COc1cccc(NC(=O)c2cccs2)c1	-1.1	.	25.5*	-12.6	5.1	1.4
Cc1ccc(S(=O)(=O)NCCc2c[nH]c3ccccc23)cc1	-15.6	-0.1	22.9*	0.1	-1.1	6.9
Cc1ccc(NC(=O)COC(=O)Cn2nc(-c3ccc(F)cc3)oc2=O)cc1C	.	43.5*	-1.0	.	.	.
NS(=O)(=O)c1ccc(CNC(=S)Nc2ccc(F)c(Cl)c2)cc1	2.4	43.5*	-0.6	-8.7	-7.7	-1.6
NC(=O)c1ccc(NC(=O)COC(=O)CCC(=O)c2ccc(Cl)cc2)cc1	-7.8	43.3*	-1.2	-9.2	-0.3	-1.4
COc1ccc(C(=O)Nc2ccc(N3CCOCC3)cc2)cc1S(=O)(=O)N1CCOCC1	.	0.1	0.8	.	.	.
Cc1cc(N)n2ncc(-c3ccc(F)cc3)c2n1	8.2	.	-2.4	2.9	-6.3	1.4
